Square brackets hold non-standard residues; d marks the D form. Peptide text beside a SMILES is read from it. dPhe(4-Cl) = N[C@H](Cc1ccc(Cl)cc1)C(=O)O; d2Nal = N[C@H](Cc1ccc2ccccc2c1)C(=O)O
Experiments:
Assay type in all cases: functional
[1] = species: Rattus norvegicus; assay: Percent anti-ovulatory activity in Sprague-Dawley rats against percent of 11 rats that did not ovulate at dose 1 microg
In short: (§1)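 Antiovulatory activity was tested in Sprague-Dawley rats using the standard rat antiovulatory assay. Analogues were given in a 40% propylene glycol-saline vehicle at the stated microgram dose. The value is the percentage of the (n) rats in each group in which ovulation was blocked.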

[2] = species: Rattus norvegicus; assay: Percent anti-ovulatory activity in Sprague-Dawley rats against percent of 8 rats that did not ovulate at dose 50 microg; in short: as §1
[3] = species: Rattus norvegicus; assay: Percent anti-ovulatory activity in Sprague-Dawley rats against percent of 8 rats that did not ovulate at dose 3 microg; in short: as §1
[4] = species: Rattus norvegicus; assay: Percent anti-ovulatory activity in Sprague-Dawley rats against percent of 10 rats that did not ovulate at dose 0.5 microg; in short: as §1
[5] = species: Rattus norvegicus; assay: Percent anti-ovulatory activity in Sprague-Dawley rats against percent of 10 rats that did not ovulate at dose 3 ug; in short: as §1
[6] = species: Rattus norvegicus; assay: Percent anti-ovulatory activity in Sprague-Dawley rats against percent of 9 rats that did not ovulate at dose 3 microg; in short: as §1
[7] = species: Rattus norvegicus; assay: Percent anti-ovulatory activity in Sprague-Dawley rats against percent of 13 rats that did not ovulate at dose 1 ug; in short: as §1
[8] = species: Rattus norvegicus; assay: Percent anti-ovulatory activity in Sprague-Dawley rats against percent of 9 rats that did not ovulate at dose 1 microg; in short: as §1
[9] = species: Rattus norvegicus; assay: Percent anti-ovulatory activity in Sprague-Dawley rats against percent of 7 rats that did not ovulate at dose 3 microg; in short: as §1
[10] = species: Rattus norvegicus; assay: Percent anti-ovulatory activity in Sprague-Dawley rats against percent of 13 rats that did not ovulate at dose 0.5 microg; in short: as §1
[11] = species: Rattus norvegicus; assay: Percent anti-ovulatory activity in Sprague-Dawley rats against percent of 5 rats that did not ovulate at dose 1 microg; in short: as §1
[12] = species: Rattus norvegicus; assay: Percent anti-ovulatory activity in Sprague-Dawley rats against percent of 11 rats that did not ovulate at dose 3 microg; in short: as §1
[13] = species: Rattus norvegicus; assay: Percent anti-ovulatory activity in Sprague-Dawley rats against percent of 10 rats that did not ovulate at dose 1 ug; in short: as §1
[14] = species: Rattus norvegicus; assay: Percent anti-ovulatory activity in Sprague-Dawley rats against percent of 10 rats that did not ovulate at dose 50 microg; in short: as §1
[15] = species: Rattus norvegicus; assay: Percent anti-ovulatory activity in Sprague-Dawley rats against percent of 12 rats that did not ovulate at dose 3 microg; in short: as §1
[16] = species: Rattus norvegicus; assay: Percent anti-ovulatory activity in Sprague-Dawley rats against percent of 8 rats that did not ovulate at dose 1 microg; in short: as §1
[17] = species: Rattus norvegicus; assay: Percent anti-ovulatory activity in Sprague-Dawley rats against percent of 10 rats that did not ovulate at dose 1 microg; in short: as §1
[18] = species: Rattus norvegicus; assay: Percent anti-ovulatory activity in Sprague-Dawley rats against percent of 11 rats that did not ovulate at dose 0.5 ug; in short: as §1
[19] = species: Rattus norvegicus; assay: Percent anti-ovulatory activity in Sprague-Dawley rats against percent of 10 rats that did not ovulate at dose 3 microg; in short: as §1
[20] = species: Rattus norvegicus; assay: Percent anti-ovulatory activity in Sprague-Dawley rats against percent of 13 rats that did not ovulate at dose 7.5 microg; in short: as §1

## CC(=O)N[C@H](Cc1ccc2ccccc2c1)C(=O)N[C@H](Cc1ccc2ccccc2c1)C(=O)N[C@H](Cc1c[nH]c2ccccc12)C(=O)N[C@@H](CO)C(=O)N[C@@H](Cc1ccc(O)cc1)C(=O)N[C@H](CCCN=C(N)N)C(=O)N[C@@H](CC(C)C)C(=O)N[C@@H](CCCN=C(N)N)C(=O)N1CCC[C@H]1C(=O)N[C@H](C)C(N)=O
[1]
  Activity: 0%

## CC(=O)N[C@H](Cc1ccc2ccccc2c1)C(=O)N[C@H](Cc1ccc(Cl)cc1)C(=O)N[C@H](Cc1c[nH]c2ccccc12)C(=O)N[C@H]1CSSC[C@@H](C(=O)N[C@@H](CCCN=C(N)N)C(=O)N2CCC[C@H]2C(=O)N[C@H](C)C(N)=O)NC(=O)[C@@H](CCCN=C(N)N)NC(=O)[C@H](Cc2ccc(O)cc2)NC1=O
[2]
  Activity: 0%

## CC(=O)N[C@H](Cc1ccc2ccccc2c1)C(=O)N[C@H](Cc1ccc(Cl)cc1)C(=O)N[C@H](Cc1c[nH]c2ccccc12)C(=O)N[C@@H](CO)C(=O)N[C@@H](Cc1ccc(O)cc1)C(=O)N[C@H](CCCN=C(N)N)C(=O)N[C@@H](Cc1c[nH]c2ccccc12)C(=O)N[C@@H](CCCN=C(N)N)C(=O)N1CCC[C@H]1C(=O)N[C@H](C)C(N)=O
[3]
  Activity: 85%
[4]
  Activity: 10%

## CC(=O)N[C@H](Cc1ccc2ccccc2c1)C(=O)N[C@H](Cc1ccc(Cl)cc1)C(=O)N[C@H](Cc1c[nH]c2ccccc12)C(=O)N[C@@H](CO)C(=O)N[C@@H](Cc1ccc(O)cc1)C(=O)N[C@H](CCCN=C(N)N)C(=O)N[C@H](C(=O)N[C@@H](CCCN=C(N)N)C(=O)N1CCC[C@H]1C(=O)N[C@H](C)C(N)=O)[C@@H](C)O
[5]
  Activity: 20%

## CC(=O)N[C@H](Cc1ccc2ccccc2c1)C(=O)N[C@H](Cc1ccc(Cl)cc1)C(=O)N[C@H](Cc1c[nH]c2ccccc12)C(=O)N[C@@H](CO)C(=O)N[C@@H](Cc1ccc(O)cc1)C(=O)N[C@H](CCCN=C(N)N)C(=O)N[C@@H](CC(C)C)C(=O)N[C@@H](CCCN=C(N)N)C(=O)N1CCC[C@H]1C(=O)N[C@H](C)C(N)=O (Ac-[d2Nal][dPhe(4-Cl)][dW]SY[dR]LRP[dA]-NH2)
[6]
  Activity: 100%
[7]
  Activity: 77%

## CC(=O)N[C@H](Cc1ccc2ccccc2c1)C(=O)N[C@H](Cc1ccc(Cl)cc1)C(=O)N[C@H](Cc1c[nH]c2ccccc12)C(=O)N[C@@H](CO)C(=O)N[C@H]1CSSC[C@@H](C(=O)N[C@@H](CCCN=C(N)N)C(=O)N2CCC[C@H]2C(=O)N[C@H](C)C(N)=O)NC(=O)[C@@H](CCCN=C(N)N)NC1=O
[2]
  Activity: 0%

## CC(=O)N[C@H](Cc1ccc2ccccc2c1)C(=O)N[C@H](Cc1ccc(Cl)cc1)C(=O)N[C@H](Cc1c[nH]c2ccccc12)C(=O)N[C@@H](CO)C(=O)N[C@@H](Cc1ccc(O)cc1)C(=O)N[C@H](CCCN=C(N)N)C(=O)N[C@@H](Cc1ccc(O)cc1)C(=O)N[C@@H](CCCN=C(N)N)C(=O)N1CCC[C@H]1C(=O)N[C@H](C)C(N)=O
[8]
  Activity: 89%
[9]
  Activity: 100%
[10]
  Activity: 31%

## CC(=O)N[C@H](Cc1ccc2ccccc2c1)C(=O)N[C@H](Cc1ccc(Cl)cc1)C(=O)N[C@H](Cc1c[nH]c2ccccc12)C(=O)N[C@@H](CO)C(=O)N[C@@H](Cc1ccc(O)cc1)C(=O)N[C@H](CCCN=C(N)N)C(=O)N[C@@H](Cc1c(F)c(F)c(F)c(F)c1F)C(=O)N[C@@H](CCCN=C(N)N)C(=O)N1CCC[C@H]1C(=O)N[C@H](C)C(N)=O
[11]
  Activity: 20%
[12]
  Activity: 100%

## CC(=O)N[C@H](Cc1ccc2ccccc2c1)C(=O)N[C@H](Cc1ccc(Cl)cc1)C(=O)N[C@H](Cc1c[nH]c2ccccc12)C(=O)N[C@@H](CO)C(=O)N[C@@H](Cc1ccc(O)cc1)C(=O)N[C@H](CCCN=C(N)N)C(=O)N[C@@H](Cc1ccc(F)cc1)C(=O)N[C@@H](CCCN=C(N)N)C(=O)N1CCC[C@H]1C(=O)N[C@H](C)C(N)=O
[3]
  Activity: 75%
[13]
  Activity: 0%

## CC(=O)N[C@H](Cc1ccc2ccccc2c1)C(=O)N[C@H](Cc1ccc(Cl)cc1)C(=O)N[C@@H]1CSSC[C@@H](C(=O)N[C@@H](CCCN=C(N)N)C(=O)N2CCC[C@H]2C(=O)N[C@H](C)C(N)=O)NC(=O)[C@@H](CCCN=C(N)N)NC(=O)[C@H](Cc2ccc(O)cc2)NC(=O)[C@H](CO)NC1=O
[14]
  Activity: 0%

## CC(=O)N[C@H](Cc1ccc2ccccc2c1)C(=O)N[C@H](Cc1ccc2ccccc2c1)C(=O)N[C@H](Cc1c[nH]c2ccccc12)C(=O)N[C@@H](CO)C(=O)N[C@@H](Cc1ccc(O)cc1)C(=O)N[C@H](CCCN=C(N)N)C(=O)N[C@@H](Cc1ccc(O)cc1)C(=O)N[C@@H](CCCN=C(N)N)C(=O)N1CCC[C@H]1C(=O)N[C@H](C)C(N)=O
[8]
  Activity: 11%

## CC(=O)N[C@H](Cc1ccc2ccccc2c1)C(=O)N[C@H](Cc1ccc(Cl)cc1)C(=O)N[C@H](Cc1c[nH]c2ccccc12)C(=O)N[C@@H](CO)C(=O)N[C@@H](Cc1ccc(O)cc1)C(=O)N[C@H](CCCN=C(N)N)C(=O)N[C@@H](Cc1ccc(Cl)cc1)C(=O)N[C@@H](CCCN=C(N)N)C(=O)N1CCC[C@H]1C(=O)N[C@H](C)C(N)=O
[15]
  Activity: 100%
[1]
  Activity: 9%

## CC(=O)N[C@H](Cc1ccc2ccccc2c1)C(=O)N[C@H](Cc1ccc(Cl)cc1)C(=O)N[C@H](Cc1c[nH]c2ccccc12)C(=O)N[C@@H](CO)C(=O)N[C@@H](Cc1ccc(O)cc1)C(=O)N[C@H](CCCN=C(N)N)C(=O)N(C)[C@@H](Cc1ccccc1)C(=O)N[C@@H](CCCN=C(N)N)C(=O)N1CCC[C@H]1C(=O)N[C@H](C)C(N)=O
[16]
  Activity: 13%
[6]
  Activity: 11%

## CC(=O)N[C@H](Cc1ccc2ccccc2c1)C(=O)N[C@@H]1CSSC[C@@H](C(=O)N[C@@H](CCCN=C(N)N)C(=O)N2CCC[C@H]2C(=O)N[C@H](C)C(N)=O)NC(=O)[C@@H](CCCN=C(N)N)NC(=O)[C@H](Cc2ccc(O)cc2)NC(=O)[C@H](CO)NC(=O)[C@@H](Cc2c[nH]c3ccccc23)NC1=O
[2]
  Activity: 0%

## CC(=O)N[C@H](Cc1ccc(Cl)cc1)C(=O)N[C@H](Cc1ccc(Cl)cc1)C(=O)N[C@H](Cc1c[nH]c2ccccc12)C(=O)N[C@@H](CO)C(=O)N[C@@H](Cc1ccc(O)cc1)C(=O)N[C@H](CCCN=C(N)N)C(=O)N[C@@H](Cc1ccccc1)C(=O)N[C@@H](CCCN=C(N)N)C(=O)N1CCC[C@H]1C(=O)N[C@H](C)C(N)=O (Ac-[dPhe(4-Cl)][dPhe(4-Cl)][dW]SY[dR]FRP[dA]-NH2)
[17]
  Activity: 20%

## CC(=O)N[C@H](Cc1ccc2ccccc2c1)C(=O)N[C@H](Cc1ccc(Cl)cc1)C(=O)N[C@H](Cc1c[nH]c2ccccc12)C(=O)N[C@@H](CO)C(=O)N[C@@H](Cc1ccc(O)cc1)C(=O)N[C@H](CCCN=C(N)N)C(=O)N[C@@H](Cc1ccccc1)C(=O)N[C@@H](CCCN=C(N)N)C(=O)N1CCC[C@H]1C(=O)N[C@H](C)C(N)=O (Ac-[d2Nal][dPhe(4-Cl)][dW]SY[dR]FRP[dA]-NH2)
[18]
  Activity: 64%

## CC(=O)N[C@H](Cc1ccc2ccccc2c1)C(=O)N[C@H](Cc1ccc(Cl)cc1)C(=O)N[C@H](Cc1c[nH]c2ccccc12)C(=O)N[C@@H](CO)C(=O)N[C@@H](Cc1ccc(O)cc1)C(=O)N[C@H](CCCN=C(N)N)C(=O)N[C@@H](Cc1ccc2ccccc2c1)C(=O)N[C@@H](CCCN=C(N)N)C(=O)N1CCC[C@H]1C(=O)N[C@H](C)C(N)=O
[4]
  Activity: 0%
[19]
  Activity: 100%

## CC(=O)N[C@H](Cc1ccc2ccccc2c1)C(=O)N[C@H](Cc1ccc(Cl)cc1)C(=O)N[C@H](Cc1c[nH]c2ccccc12)C(=O)N[C@@H](CO)C(=O)N[C@@H](Cc1ccc(O)cc1)C(=O)N[C@H](CCCN=C(N)N)C(=O)N[C@@H](Cc1ccc(C)cc1)C(=O)N[C@@H](CCCN=C(N)N)C(=O)N1CCC[C@H]1C(=O)N[C@H](C)C(N)=O
[8]
  Activity: 22%

## CC(=O)N[C@H](Cc1ccc2ccccc2c1)C(=O)N[C@H](Cc1ccc(Cl)cc1)C(=O)N[C@H](Cc1c[nH]c2ccccc12)C(=O)N[C@@H](CO)C(=O)N[C@@H](Cc1ccc(O)cc1)C(=O)N[C@H](CCCN=C(N)N)C(=O)N[C@@H](CCCCN)C(=O)N[C@@H](CCCN=C(N)N)C(=O)N1CCC[C@H]1C(=O)N[C@H](C)C(N)=O
[20]
  Activity: 0%
